# “And” between values parts separate entries of the source, which are not always exact repeats. Identical values can stand only once.
# Assays:
# D(2) dopamine receptor [1] = target: T1, D(2) dopamine receptor (Homo sapiens, UniProt P14416); experiment: Binding affinity against Dopamine receptor D2
# In short: (§1)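 Screening-panel competition binding. […] Each Ki was replicated 2–3 times and is reported as mean ± SEM from nonlinear fitting. Receptor source and radioligand are not given beyond an online protocol.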
# D(1A) dopamine receptor [2] = target: T2, D(1A) dopamine receptor (Mus musculus, UniProt Q61616); experiment: Binding affinity against Dopamine receptor D1; in short: as §1
# [3] = target: T3, 5-hydroxytryptamine receptor 5A (Homo sapiens, UniProt P47898); experiment: Binding affinities against 5-hydroxytryptamine 5A receptor; in short: as §1
# Rattus norvegicus [4] = experiment: Compound was evaluated for the percentage of rats selecting the drug lever (SDL) following a dose of 0.16 mg/kg and 0.388 uM/kg; assay type: functional
# In short: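 Test drug was given ip 30 min before sessions run under extinction, with ≥8 rats per dose. The first lever reaching 50 presses scored as selected. No completion within 5 min counted as disruption.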
# Rattus norvegicus [5] = experiment: Compound was evaluated for the percentage of rats selecting the drug lever (SDL) following a dose of 0.02 mg/kg and 0.049 uM/kg; assay type: functional
# Rattus norvegicus [6] = experiment: Compound was evaluated for effective dose measured in mg/kg following a dose of 0.08 mg/kg and 0.194 uM/kg (95%CI); range 0.030-0.075; assay type: functional
# [7] = target: T4, 5-hydroxytryptamine receptor 1A (Homo sapiens, UniProt P08908); experiment: Binding affinity against 5-hydroxytryptamine 1A receptor using [3H]8-OH-DPAT as radioligand
# T4 sequence (P08908 whole entry): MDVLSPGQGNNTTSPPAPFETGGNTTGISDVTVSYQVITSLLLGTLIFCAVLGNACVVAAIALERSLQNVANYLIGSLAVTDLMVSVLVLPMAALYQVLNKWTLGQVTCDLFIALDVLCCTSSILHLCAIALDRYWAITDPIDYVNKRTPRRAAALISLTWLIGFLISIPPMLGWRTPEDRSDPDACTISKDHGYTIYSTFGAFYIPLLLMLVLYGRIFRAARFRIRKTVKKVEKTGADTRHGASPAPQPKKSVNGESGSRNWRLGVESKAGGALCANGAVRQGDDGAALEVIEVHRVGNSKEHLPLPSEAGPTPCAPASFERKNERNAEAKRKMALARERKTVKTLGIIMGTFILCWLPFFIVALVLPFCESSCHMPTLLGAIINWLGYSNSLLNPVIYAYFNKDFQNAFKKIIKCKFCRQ
# In short: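 Competition binding at human 5-HT1A stably expressed in CHO cells (maintained in MEM, 10% dialyzed FBS, hygromycin B; serum-free 5 h before harvest, pellets stored –80 °C). 0.80 nM [3H]8-OH-DPAT, buffer 50 mM Tris/0.5 mM EDTA/10 mM MgCl2 pH 7.4, 60 min at 25 °C, filtration.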
# Rattus norvegicus [8] = experiment: Compound was evaluated for effective dose measured in mg/kg following a dose of 0.04 mg/kg and 0.097 uM/kg (95%CI); assay type: functional
# [9] = target: T5, 5-hydroxytryptamine receptor 2B (Homo sapiens, UniProt P41595); experiment: Binding affinities against 5-hydroxytryptamine 2B receptor; in short: as §1
# [10] = target: 5-hydroxytryptamine receptor 1E (Homo sapiens, UniProt P28566); experiment: Binding affinity towards 5-hydroxytryptamine 1E receptor; in short: as §1
# Histamine H1 receptor [11] = target: T6, Histamine H1 receptor (Homo sapiens, UniProt P35367); experiment: Binding affinity against Histamine H1 receptor; in short: as §1
# [12] = target: T7, 5-hydroxytryptamine receptor 6 (Homo sapiens, UniProt P50406); experiment: Binding affinities against 5-hydroxytryptamine 6 receptor; in short: as §1
# [13] = target: 5-hydroxytryptamine receptor 7 (Homo sapiens, UniProt P34969); experiment: Binding affinities against 5-hydroxytryptamine 7 receptor
# [14] = target: T8, 5-hydroxytryptamine receptor 1D (Homo sapiens, UniProt P28221); experiment: Binding affinities against 5-hydroxytryptamine 1D receptor alpha; in short: as §1
# Rattus norvegicus [15] = experiment: Compound was evaluated for the percentage of rats selecting the drug lever (SDL) following a dose of 0.04 mg/kg and 0.097 uM/kg; assay type: functional
# Rattus norvegicus [16] = experiment: Compound was evaluated for the percentage of rats disrupted following a dose of 0.02 mg/kg and 0.049 uM/kg; assay type: functional
# In short: (§2)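 LSD-trained rats (0.08 mg/kg ip vs saline, two-lever, FR50) were given the test drug ip 30 min before extinction sessions, with ≥8 rats per dose. A session was scored as disrupted if 50 presses on one lever were not completed within 5 min. The value is the percentage of rats disrupted at each dose.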
# Rattus norvegicus [17] = experiment: Compound was evaluated for the percentage of rats selecting the drug lever (SDL) following a dose of 0.08 mg/kg and 0.194 uM/kg; assay type: functional
# Rattus norvegicus [18] = experiment: Compound was evaluated for effective dose measured in nmol/kg following a dose of 0.04 mg/kg and 0.097 uM/kg (95%CI); assay type: functional
# D(1A) dopamine receptor [19] = target: T2, D(1A) dopamine receptor; experiment: Binding affinity towards Dopamine receptor D1; in short: as §1
# [20] = target: T7, 5-hydroxytryptamine receptor 6; experiment: Binding affinities towards 5-hydroxytryptamine 6 receptor
# In short: (§3)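 Screening-panel competition binding. Each Ki was replicated 2–3 times and is reported as mean ± SEM from nonlinear fitting. Receptor source and radioligand are not given beyond an online protocol.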
# [21] = target: T3, 5-hydroxytryptamine receptor 5A; experiment: Binding affinities towards 5-hydroxytryptamine 5A receptor
# Histamine H1 receptor [22] = target: T6, Histamine H1 receptor; experiment: Binding affinity towards Histamine H1 receptor; in short: as §3
# [23] = target: T5, 5-hydroxytryptamine receptor 2B; experiment: Binding affinities towards 5-hydroxytryptamine 2B receptor; in short: as §1
# [24] = target: T8, 5-hydroxytryptamine receptor 1D; experiment: Binding affinities towards 5-hydroxytryptamine 1D receptor alpha; in short: as §1
# D(2) dopamine receptor [25] = target: T1, D(2) dopamine receptor; experiment: Binding affinity towards Dopamine receptor D2
# Rattus norvegicus [26] = experiment: Compound was evaluated for effective dose measured in mg/kg following a dose of 0.04 mg/kg and 0.097 uM/kg (95%CI); range 0.027-0.11; assay type: functional
# [27] = target: T4, 5-hydroxytryptamine receptor 1A; experiment: Binding affinity towards 5-hydroxytryptamine 1A receptor using [3H]8-OH-DPAT as radioligand
# Rattus norvegicus [28] = experiment: Compound was evaluated for effective dose measured in mg/kg following a dose of 0.02 mg/kg and 0.049 uM/kg (95%CI); assay type: functional
# Rattus norvegicus [29] = experiment: Compound was evaluated for the percentage of rats disrupted following a dose of 0.01 mg/kg and 0.025 uM/kg; assay type: functional; in short: as §2
# Rattus norvegicus [30] = experiment: Compound was evaluated for the percentage of rats selecting the drug lever (SDL) following a dose of 0.01 mg/kg and 0.025 uM/kg; assay type: functional
# Rattus norvegicus [31] = experiment: Compound was evaluated for effective dose measured in mg/kg following a dose of 0.04 mg/kg and 0.097 uM/kg (95%CI); range 0.007-0.016; assay type: functional
# Rattus norvegicus [32] = experiment: Percentage of rats selecting drug lever (SDL) after 0.08 mg/kg, 0.186 uM/kg dose; assay type: functional
# Rattus norvegicus [33] = experiment: Effective dose as nmol/kg after 0.02 mg/kg, 0.046 uM/kg dose (95%CI); assay type: functional
# Rattus norvegicus [34] = experiment: Percentage of rats disrupted after 0.01 mg/kg, 0.023 uM/kg dose; assay type: functional; in short: as §2
# [35] = target: T8, 5-hydroxytryptamine receptor 1D; experiment: Binding affinity towards 5-hydroxytryptamine 1D receptor alpha using [3H]8-OH-DPAT as radioligand
# D(1B) dopamine receptor = D(1B) dopamine receptor (Homo sapiens, UniProt P21918); experiment: Binding affinity towards Dopamine receptor D5; in short: as §3
# D(4) dopamine receptor = target: T9, D(4) dopamine receptor (Homo sapiens, UniProt P21917); experiment: Binding affinity towards Dopamine receptor D4; in short: as §3
# T9 sequence (P21917 whole entry): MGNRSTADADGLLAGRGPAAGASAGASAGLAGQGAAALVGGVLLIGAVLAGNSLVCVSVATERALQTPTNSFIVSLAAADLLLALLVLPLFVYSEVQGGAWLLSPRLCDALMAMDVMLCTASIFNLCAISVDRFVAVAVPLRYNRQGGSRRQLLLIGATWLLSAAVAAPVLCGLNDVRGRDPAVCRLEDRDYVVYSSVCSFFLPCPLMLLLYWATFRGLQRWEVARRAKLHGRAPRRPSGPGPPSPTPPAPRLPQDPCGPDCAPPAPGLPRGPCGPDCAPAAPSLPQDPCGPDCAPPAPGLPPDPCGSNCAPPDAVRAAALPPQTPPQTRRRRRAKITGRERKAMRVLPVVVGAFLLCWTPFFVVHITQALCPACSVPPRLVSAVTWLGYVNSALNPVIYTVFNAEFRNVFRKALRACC
# Rattus norvegicus [36] = experiment: Percentage of rats disrupted after 0.08 mg/kg, 0.186 uM/kg dose (95%CI); assay type: functional; in short: as §2
# Rattus norvegicus [37] = experiment: Effective dose in rats as nmol/kg after 0.04 mg/kg, 0.093 uM/kg dose (95%CI); assay type: functional
# Rattus norvegicus [38] = experiment: Percentage of rats selecting the drug lever (SDL) after 0.01 mg/kg, 0.023 uM/kg dose; assay type: functional
# D(3) dopamine receptor = D(3) dopamine receptor (Homo sapiens, UniProt P35462); experiment: Binding affinity towards Dopamine receptor D3
# Rattus norvegicus [39] = experiment: Percentage of rats selecting drug lever (SDL) after 0.04 mg/kg, 0.093 uM/kg dose; assay type: functional
# Rattus norvegicus [40] = experiment: Percentage of rats selecting the drug lever (SDL) after 0.02 mg/kg, 0.046 uM/kg dose; assay type: functional
# D(1A) dopamine receptor [41] = target: T2, D(1A) dopamine receptor; experiment: Binding affinities towards Dopamine receptor D1; in short: as §1
# Rattus norvegicus [42] = experiment: Percentage of rats disrupted after 0.02 mg/kg, 0.046 uM/kg dose; assay type: functional; in short: as §2
# Rattus norvegicus [43] = experiment: Percentage of rats disrupted after 0.04 mg/kg, 0.093 uM/kg dose; assay type: functional; in short: as §2
# T5 sequence (P41595 whole entry): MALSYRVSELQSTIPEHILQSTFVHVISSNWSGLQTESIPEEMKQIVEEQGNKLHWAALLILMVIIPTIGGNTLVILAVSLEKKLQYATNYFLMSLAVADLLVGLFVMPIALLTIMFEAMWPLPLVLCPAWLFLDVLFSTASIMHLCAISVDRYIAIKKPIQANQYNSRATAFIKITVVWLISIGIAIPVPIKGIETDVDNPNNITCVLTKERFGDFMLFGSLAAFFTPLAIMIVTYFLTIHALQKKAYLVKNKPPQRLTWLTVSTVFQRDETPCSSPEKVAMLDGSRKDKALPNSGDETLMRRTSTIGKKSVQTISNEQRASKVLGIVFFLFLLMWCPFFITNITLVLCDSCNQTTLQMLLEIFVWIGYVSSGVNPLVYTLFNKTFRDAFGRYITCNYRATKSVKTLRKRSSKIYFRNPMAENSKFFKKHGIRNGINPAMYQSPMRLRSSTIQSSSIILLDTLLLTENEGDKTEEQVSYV
# T7 sequence (P50406 whole entry): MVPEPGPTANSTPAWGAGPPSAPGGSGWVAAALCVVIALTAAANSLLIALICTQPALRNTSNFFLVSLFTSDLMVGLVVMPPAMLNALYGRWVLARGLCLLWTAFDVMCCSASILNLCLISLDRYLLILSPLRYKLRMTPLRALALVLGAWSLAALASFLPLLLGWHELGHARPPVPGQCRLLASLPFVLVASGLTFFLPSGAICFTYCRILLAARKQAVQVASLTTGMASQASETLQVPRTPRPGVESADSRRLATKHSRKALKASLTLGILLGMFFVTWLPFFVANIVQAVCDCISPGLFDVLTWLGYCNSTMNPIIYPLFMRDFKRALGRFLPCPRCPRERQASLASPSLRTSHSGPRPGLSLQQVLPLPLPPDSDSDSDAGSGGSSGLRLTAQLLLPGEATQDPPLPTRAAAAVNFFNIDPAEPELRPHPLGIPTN
# T8 sequence (P28221 whole entry): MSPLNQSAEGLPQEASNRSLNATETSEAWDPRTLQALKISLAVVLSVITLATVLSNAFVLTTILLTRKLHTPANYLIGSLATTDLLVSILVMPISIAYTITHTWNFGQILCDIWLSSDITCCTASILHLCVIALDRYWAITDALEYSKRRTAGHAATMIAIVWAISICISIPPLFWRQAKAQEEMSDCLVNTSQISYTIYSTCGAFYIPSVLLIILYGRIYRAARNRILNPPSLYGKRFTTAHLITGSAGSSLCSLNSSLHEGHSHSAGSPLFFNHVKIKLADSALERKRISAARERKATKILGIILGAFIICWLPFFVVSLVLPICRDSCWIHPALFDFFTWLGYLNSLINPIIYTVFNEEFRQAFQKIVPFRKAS
# Sequence of 5-hydroxytryptamine receptor 1E (P28566 whole entry): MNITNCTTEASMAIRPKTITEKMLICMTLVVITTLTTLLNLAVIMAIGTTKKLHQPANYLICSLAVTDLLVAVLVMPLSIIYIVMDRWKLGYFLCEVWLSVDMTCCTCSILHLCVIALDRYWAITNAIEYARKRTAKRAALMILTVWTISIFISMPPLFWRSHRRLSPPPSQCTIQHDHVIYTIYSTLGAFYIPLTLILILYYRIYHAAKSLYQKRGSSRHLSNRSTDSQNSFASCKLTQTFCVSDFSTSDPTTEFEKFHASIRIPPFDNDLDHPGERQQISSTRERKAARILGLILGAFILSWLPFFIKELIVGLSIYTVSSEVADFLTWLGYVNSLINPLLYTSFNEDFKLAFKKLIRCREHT
# T1 sequence (P14416 whole entry): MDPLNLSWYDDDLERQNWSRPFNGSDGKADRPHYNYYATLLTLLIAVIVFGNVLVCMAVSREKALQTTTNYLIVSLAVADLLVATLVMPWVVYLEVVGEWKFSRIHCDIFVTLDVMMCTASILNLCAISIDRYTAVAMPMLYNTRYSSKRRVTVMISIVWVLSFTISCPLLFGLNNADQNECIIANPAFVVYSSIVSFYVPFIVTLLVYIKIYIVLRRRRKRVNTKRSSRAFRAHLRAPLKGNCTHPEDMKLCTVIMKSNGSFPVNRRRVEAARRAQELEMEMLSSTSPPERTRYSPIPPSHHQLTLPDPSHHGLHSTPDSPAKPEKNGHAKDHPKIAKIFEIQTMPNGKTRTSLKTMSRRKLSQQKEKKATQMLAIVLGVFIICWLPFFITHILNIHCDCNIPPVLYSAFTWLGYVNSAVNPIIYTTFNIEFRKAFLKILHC
# T6 sequence (P35367 whole entry): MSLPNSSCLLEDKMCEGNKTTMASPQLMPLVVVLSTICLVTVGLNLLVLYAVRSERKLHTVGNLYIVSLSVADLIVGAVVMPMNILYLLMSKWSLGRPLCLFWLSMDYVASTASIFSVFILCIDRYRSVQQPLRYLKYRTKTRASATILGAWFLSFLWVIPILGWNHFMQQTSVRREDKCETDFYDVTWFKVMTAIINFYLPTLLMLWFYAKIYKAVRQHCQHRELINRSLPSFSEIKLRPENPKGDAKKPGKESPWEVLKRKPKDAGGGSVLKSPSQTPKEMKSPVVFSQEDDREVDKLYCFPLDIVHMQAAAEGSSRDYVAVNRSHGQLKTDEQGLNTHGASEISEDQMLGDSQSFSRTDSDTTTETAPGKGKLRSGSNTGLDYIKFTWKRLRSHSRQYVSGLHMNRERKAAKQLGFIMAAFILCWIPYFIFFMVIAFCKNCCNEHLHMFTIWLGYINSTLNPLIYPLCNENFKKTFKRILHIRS
# T2 sequence (Q61616 whole entry): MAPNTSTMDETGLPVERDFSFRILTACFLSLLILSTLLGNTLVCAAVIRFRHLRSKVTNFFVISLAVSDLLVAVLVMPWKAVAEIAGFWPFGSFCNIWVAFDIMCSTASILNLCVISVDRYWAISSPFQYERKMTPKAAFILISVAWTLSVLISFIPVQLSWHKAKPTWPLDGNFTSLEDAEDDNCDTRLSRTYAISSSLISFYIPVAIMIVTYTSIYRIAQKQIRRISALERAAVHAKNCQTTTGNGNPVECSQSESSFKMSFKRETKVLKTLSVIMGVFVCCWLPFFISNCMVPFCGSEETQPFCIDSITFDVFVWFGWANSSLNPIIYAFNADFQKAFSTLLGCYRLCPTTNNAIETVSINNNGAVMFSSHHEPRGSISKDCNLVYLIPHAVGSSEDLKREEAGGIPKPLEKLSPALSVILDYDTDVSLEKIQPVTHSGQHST
# T3 sequence (P47898 whole entry): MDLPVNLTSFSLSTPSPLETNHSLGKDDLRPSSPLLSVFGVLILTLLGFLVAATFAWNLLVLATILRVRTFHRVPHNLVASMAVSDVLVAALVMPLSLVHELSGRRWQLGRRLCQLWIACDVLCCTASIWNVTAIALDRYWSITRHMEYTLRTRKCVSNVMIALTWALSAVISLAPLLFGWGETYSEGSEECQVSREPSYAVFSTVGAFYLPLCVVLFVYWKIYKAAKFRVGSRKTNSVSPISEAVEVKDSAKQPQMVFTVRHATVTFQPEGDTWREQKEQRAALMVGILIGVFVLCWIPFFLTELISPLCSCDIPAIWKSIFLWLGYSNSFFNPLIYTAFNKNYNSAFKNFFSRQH
# Sequence of D(1B) dopamine receptor (P21918 whole entry): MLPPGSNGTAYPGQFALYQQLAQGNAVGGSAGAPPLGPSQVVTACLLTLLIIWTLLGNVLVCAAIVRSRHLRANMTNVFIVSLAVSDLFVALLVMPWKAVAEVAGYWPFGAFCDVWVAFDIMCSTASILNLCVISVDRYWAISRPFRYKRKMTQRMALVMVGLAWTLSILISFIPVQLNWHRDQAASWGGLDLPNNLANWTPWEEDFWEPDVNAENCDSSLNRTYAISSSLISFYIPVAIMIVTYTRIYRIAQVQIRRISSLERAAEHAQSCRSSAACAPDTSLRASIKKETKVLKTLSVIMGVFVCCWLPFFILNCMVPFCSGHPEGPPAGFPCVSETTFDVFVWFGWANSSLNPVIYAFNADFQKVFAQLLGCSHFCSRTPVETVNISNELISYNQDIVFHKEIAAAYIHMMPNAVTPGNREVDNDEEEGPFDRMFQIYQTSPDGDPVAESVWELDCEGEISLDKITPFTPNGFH
# Sequence of 5-hydroxytryptamine receptor 7 (P34969 whole entry): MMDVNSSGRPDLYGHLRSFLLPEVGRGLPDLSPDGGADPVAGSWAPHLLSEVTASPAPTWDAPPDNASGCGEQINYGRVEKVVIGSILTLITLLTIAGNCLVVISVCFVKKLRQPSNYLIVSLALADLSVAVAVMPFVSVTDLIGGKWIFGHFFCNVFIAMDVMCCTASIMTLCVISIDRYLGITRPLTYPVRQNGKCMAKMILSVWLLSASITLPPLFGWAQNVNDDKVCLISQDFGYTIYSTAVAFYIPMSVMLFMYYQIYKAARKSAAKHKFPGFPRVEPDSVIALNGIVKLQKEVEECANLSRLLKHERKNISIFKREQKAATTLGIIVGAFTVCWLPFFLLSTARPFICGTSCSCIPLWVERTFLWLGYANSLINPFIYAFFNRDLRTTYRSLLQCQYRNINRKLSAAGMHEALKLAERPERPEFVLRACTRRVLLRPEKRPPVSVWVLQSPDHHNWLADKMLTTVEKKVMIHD
# Sequence of D(3) dopamine receptor (P35462 whole entry): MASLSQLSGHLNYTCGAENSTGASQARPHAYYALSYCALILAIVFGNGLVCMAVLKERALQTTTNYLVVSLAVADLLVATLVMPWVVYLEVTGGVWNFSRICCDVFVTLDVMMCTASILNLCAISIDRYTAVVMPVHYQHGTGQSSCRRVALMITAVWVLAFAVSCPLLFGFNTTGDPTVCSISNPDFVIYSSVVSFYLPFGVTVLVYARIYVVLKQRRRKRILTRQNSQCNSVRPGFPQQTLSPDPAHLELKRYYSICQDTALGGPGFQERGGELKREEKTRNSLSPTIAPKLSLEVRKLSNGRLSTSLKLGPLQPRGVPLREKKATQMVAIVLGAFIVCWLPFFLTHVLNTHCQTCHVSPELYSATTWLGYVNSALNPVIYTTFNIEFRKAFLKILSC
compound,measurement,setting,value
C[C@@H]1C[C@H](C)N1C(=O)[C@@H]1C=C2c3cccc4[nH]cc(c34)CC2N(C)C1 (some centres not stated),Ki,D(2) dopamine receptor [1],60 nM
same,Ki,D(1A) dopamine receptor [2],230 nM
same,Ki,[3],16 nM
same,ED50,Rattus norvegicus [4],0.03 mg/kg
same,D,Rattus norvegicus [5],0%
same,ED50,Rattus norvegicus [6],0.047 mg/kg
same,Ki,[7],1.1 nM
same,D,Rattus norvegicus [8],20%
same,SDL,Rattus norvegicus [8],70%
same,Ki,[9],44 nM
same,Ki,[10],200 nM
same,Ki,Histamine H1 receptor [11],500 nM
same,Ki,[12],13 nM
same,Ki,[13],12 nM
same,Ki,[14],3.7 nM
same,D,Rattus norvegicus [15],0%
same,SDL,Rattus norvegicus [15],33%
same,D,Rattus norvegicus [16],12%
C[C@@H]1C[C@@H](C)N1C(=O)[C@@H]1C=C2c3cccc4[nH]cc(c34)CC2N(C)C1 (some centres not stated),ED50,Rattus norvegicus [17],0.027 mg/kg
same,SDL,Rattus norvegicus [17]; 0.08 mg/kg,25% and 56%
same,ED50,Rattus norvegicus [18],0.066 µmol/kg
same,Ki,D(1A) dopamine receptor [19],340 nM
same,Ki,[20],61 nM
same,SDL,Rattus norvegicus [4],40%
same,Ki,[21],13 nM
same,D,Rattus norvegicus [5],0%
same,D,Rattus norvegicus [8],17%
same,ED50,Rattus norvegicus [8],0.055 mg/kg
same,Ki,Histamine H1 receptor [22],1400 nM
same,Ki,[10],140 nM
same,Ki,[23],310 nM
same,Ki,[24],2 nM
same,Ki,D(2) dopamine receptor [25],330 nM
same,SDL,Rattus norvegicus [26],80%
same,Ki,[27],6.8 nM
same,D,Rattus norvegicus [15],10%
same,D,Rattus norvegicus [16],0%
C[C@H]1C[C@H](C)N1C(=O)[C@@H]1C=C2c3cccc4[nH]cc(c34)CC2N(C)C1 (some centres not stated),SDL,Rattus norvegicus [17],50%
same,D,Rattus norvegicus [28],0%
same,ED50,Rattus norvegicus [28],0.01 mg/kg
same,Ki,D(1A) dopamine receptor [19],290 nM
same,D,Rattus norvegicus [29],6%
same,Ki,[20],15 nM
same,Ki,[21],27 nM
same,D,Rattus norvegicus [5],0%
same,Ki,Histamine H1 receptor [22],2500 nM
same,Ki,[10],280 nM
same,Ki,[23],27 nM
same,Ki,[24],2.4 nM
same,Ki,D(2) dopamine receptor [25],110 nM
same,D,Rattus norvegicus [30],7%
same,SDL,Rattus norvegicus [31],100%
same,Ki,[27],0.45 nM
same,SDL,Rattus norvegicus [15],67% and 90%
same,ED50,Rattus norvegicus [16],0.025 µmol/kg
CCN(CC)C(=O)[C@@H]1C=C2c3cccc4[nH]cc(c34)C[C@H]2N(C)C1 [LYSERGIDE],SDL,Rattus norvegicus [32],100%
same,ED50,Rattus norvegicus [33],0.045 µmol/kg
same,D,Rattus norvegicus [34],0%
same,Ki,[35],3.9 nM
same,Ki,D(1B) dopamine receptor,340 nM
same,Ki,D(4) dopamine receptor,56 nM
same,D,Rattus norvegicus [36],0%
same,Ki,[10],93 nM
same,ED50,Rattus norvegicus [37],0.032 µmol/kg
same,SDL,Rattus norvegicus [38],17%
same,Ki,D(3) dopamine receptor,27 nM
same,SDL,Rattus norvegicus [39],75%
same,Ki,D(2) dopamine receptor [25],120 nM
same,SDL,Rattus norvegicus [40],58%
same,Ki,D(1A) dopamine receptor [41],180 nM
same,D,Rattus norvegicus [42],0%
same,D,Rattus norvegicus [43],0%

# Source: ChEMBL document CHEMBL1135791, “Lysergamides of isomeric 2,4-dimethylazetidines map the binding orientation of the diethylamide moiety in the potent hallucinogenic agent N,N-diethyllysergamide (LSD)” (J Med Chem, 2002)
